According to ChEMBL document CHEMBL4261626, “Design, synthesis, and effects of novel phenylpyrimidines as glucagon receptor antagonists” (Bioorg Med Chem, 2018):
pIC50: −log10 of the molar value. Calls of active or inactive are those of the source. No cut-off for these calls is given here.

Legend:
Hepatocyte [1] = experiment: Inhibition of glucagon-induced glucose production in C57BL/6N mouse primary hepatocytes grown under gluconeogenic medium at 10 uM after 30 mins by glucose assay reagent-based glucose oxidase method; format: functional, cell-based
How it was run: (§1)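 Primary mouse hepatocytes were plated at 2.5×10^5/well. After 24 h they were washed and held 3 h in glucose-free DMEM. Compound (20 μM screen, or 1–100 μM series) was then added with 20 mM sodium lactate, 2 mM sodium pyruvate and 10 nM glucagon. Medium glucose was assayed by kit after 30 min and normalized to cellular protein. Five independent experiments, each in triplicate.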

Hepatocyte [2] = experiment: Inhibition of glucagon-induced glucose production in C57BL/6N mouse primary hepatocytes grown under gluconeogenic medium after 30 mins by glucose assay reagent-based glucose oxidase method; format: functional, cell-based; how it was run: as §1
Hepatocyte [3] = experiment: Inhibition of glucagon-induced glucose production in C57BL/6N mouse primary hepatocytes grown under gluconeogenic medium at 20 uM after 30 mins by glucose assay reagent-based glucose oxidase method; format: functional; conditions: 0.5 h; how it was run: as §1
Glucagon receptor [4] = molecular target: T1, Glucagon receptor (Homo sapiens, UniProt P47871); experiment: Antagonist activity at human glucagon receptor expressed in CHO-K1 GCGR Gs cells assessed as inhibition of glucagon-induced cAMP accumulation at 10 uM pre-incubated for 10 mins before glucagon and forskolin addition and further incubated for 30 mins by luminescence-based assay; format: functional, cell-based; conditions: in the assay text read “pre-incubated for 15 mins” for “pre-incubated for 10 mins”
How it was run: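 CHO-K1 GCGR Gs cells were seeded at 1×10^4/well. The next day they were pre-treated with compound at 10 μM in PBS for 15 min at 37 °C, 5% CO₂. Then 0.1 nM glucagon plus 10 μM forskolin was added for a further 30 min. cAMP was read by HitHunter enzyme-complementation luminescence. Three independent experiments.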

Glucagon receptor [5] = molecular target: T1, Glucagon receptor; experiment: Antagonist activity at human glucagon receptor expressed in CHO-K1 GCGR Gs cells assessed as inhibition of glucagon-induced cAMP accumulation pre-incubated for 10 mins before glucagon and forskolin addition and further incubated for 30 mins by luminescence-based assay; format: functional, cell-based; conditions: in the assay text read “pre-incubated for 15 mins” for “pre-incubated for 10 mins”
How it was run: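 Glucagon-receptor CHO-K1 GCGR Gs cells (1×10^4/well, plated the day before) were exposed to compound at 0.0001–100 μM in PBS for 15 min at 37 °C. Cells were then stimulated with 0.1 nM glucagon and 10 μM forskolin for 30 min. cAMP was measured by HitHunter luminescence. IC50 was fitted from three independent determinations.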

[6] = (§2) Cytotoxicity against C57BL/6N mouse primary hepatocytes assessed as cell viability at 20 uM after 24 hrs by CCK8 assay; format: cell-based, Hepatocyte; conditions: C57BL/6N, primary hepatocytes, read-out: Activity
How it was run: (§3)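 Hepatocytes were isolated by portal-vein perfusion and Percoll gradient from 10-week male C57BL/6N mice. Cells were seeded at 1×10^4/well and exposed to 20 μM compound in cell plating reagent for 24 h. CCK-8 was then added for 2 h at 37 °C and absorbance read at 450 nm. Three independent experiments, each in triplicate.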

Hepatocyte [7] = experiment: Inhibition of glucagon-induced glucose production in C57BL/6N mouse primary hepatocytes grown under gluconeogenic medium at 20 uM after 3 hrs by glucose assay reagent-based glucose oxidase method; format: functional, cell-based
How it was run: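 Mouse primary hepatocytes in glucose-free DMEM were given 20 μM compound for 3 h with 10 nM glucagon, 2 mM sodium pyruvate and 20 mM sodium lactate. Medium glucose was measured by glucose assay kit 30 min after glucagon. Three independent experiments.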

Mus musculus [8] = experiment: Antihyperglycemic activity in db/db mouse assessed as reduction in blood glucose level at 50 mg/kg, po administered once per day for 4 weeks and measured after 12 hrs fasting; format: functional, organism-based
How it was run: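 Male db/db mice were obtained at 6 weeks; only animals with blood glucose over 400 mg/dL were used. They were dosed 50 mg/kg by oral intubation once daily for 4 weeks, in 9% cremophore with 10% DMSO in sterile water. Fasting blood glucose was read by glucometer after a 12 h fast at week 4. n=7/group.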

Mus musculus [9] = experiment: Antihyperglycemic activity in db/db mouse assessed pretreated at 50 mg/kg, po administered via intubation once per day for 4 weeks followed by fasting for 5 hrs before second administration at 50 mg/kg via oral gavage and subsequent glucagon challenge after 1 hr and measured durimng 15 to 60 mins post glucagon injection; format: functional, organism-based
How it was run: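 Diabetic db/db mice were dosed orally at 50 mg/kg daily for 4 weeks (vehicle 9% cremophore/10% DMSO in sterile water). They were then fasted 5 h and re-dosed 50 mg/kg by gavage. After 1 h they received glucagon 15 μg/kg i.p. Blood glucose was measured at 15, 30, 45 and 60 min. n=4–6/group.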

Hepatocyte [10] = experiment: as §2; format: cell-based; conditions: hepatocytes, 24 h, 20 µM; how it was run: as §3

T1 sequence (P47871 whole entry): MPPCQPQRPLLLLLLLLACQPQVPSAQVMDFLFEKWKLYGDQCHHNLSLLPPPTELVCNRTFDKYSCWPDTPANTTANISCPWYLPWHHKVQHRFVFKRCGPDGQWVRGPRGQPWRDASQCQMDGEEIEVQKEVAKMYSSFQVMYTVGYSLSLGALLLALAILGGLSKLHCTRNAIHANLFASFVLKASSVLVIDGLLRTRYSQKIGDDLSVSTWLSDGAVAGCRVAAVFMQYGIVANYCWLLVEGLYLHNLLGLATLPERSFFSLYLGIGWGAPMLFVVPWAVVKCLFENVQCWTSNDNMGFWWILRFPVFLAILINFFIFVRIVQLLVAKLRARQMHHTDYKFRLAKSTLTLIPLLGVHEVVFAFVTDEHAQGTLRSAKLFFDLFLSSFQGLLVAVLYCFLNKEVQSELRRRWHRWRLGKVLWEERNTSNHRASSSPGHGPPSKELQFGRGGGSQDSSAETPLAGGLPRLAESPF

Row | Compound | inhibition at 20 µM (Hepatocyte [3]) | inhibition (Glucagon receptor [4]) | pIC50 (Glucagon receptor [5]) | viability at 24 h, 20 µM [6] | also measured
1 | CCCCC(Oc1ncc(-c2ccc(C(C)(C)C)cc2)cn1)c1ccc(C(=O)NCCC(=O)O)cc1 (configuration not stated) | > 60% | > 60% | 5.22 | > 80% | inhibition (Hepatocyte [1]): Active; inhibition (Hepatocyte [2]): Dose-dependent effect
2 | CCCC[C@@H](Oc1ncc(-c2ccccc2)cn1)c1ccc(C(=O)NCCC(=O)O)cc1 |  |  | 5.03 |  | inhibition (Hepatocyte [7]): Active; Activity (Mus musculus [8]): Active; Activity (Mus musculus [9]): Active; Activity (Hepatocyte [10]): Non-Toxic
3 | CCCCC(Oc1ncc(-c2ccc(Oc3ccccc3)cc2)cn1)c1ccc(C(=O)NCCC(=O)O)cc1 (configuration not stated) | > 60% | > 60% | 5.09 | > 80% | 
4 | CCCC[C@H](Oc1ncc(-c2ccccc2)cn1)c1ccc(C(=O)NCCC(=O)O)cc1 |  |  | 5.07 |  | inhibition (Hepatocyte [7]): Active; Activity (Mus musculus [8]): Active; Activity (Mus musculus [9]): Active; Activity (Hepatocyte [10]): Toxic
5 | CCCCC(Oc1ncc(-c2ccccc2)cn1)c1ccc(C(=O)NCCC(=O)O)cc1 (configuration not stated) | > 60% | > 60% | 5.39 | > 80% | inhibition (Hepatocyte [1]): Active; inhibition (Hepatocyte [2]): Dose-dependent effect
6 | CCCCC(Oc1ncc(-c2ccc(C(F)(F)F)cc2F)cn1)c1ccc(C(=O)NCCC(=O)O)cc1 (configuration not stated) |  | > 60% |  | > 80% | 
7 | CCC(CC)C(=O)Nc1sc2c(c1C#N)CCC(C(C)(C)CC)C2 (configuration not stated) |  | > 60% |  | > 80% | 
8 | CCCCC(Oc1ncc(-c2cc(Cl)cc(Cl)c2)cn1)c1ccc(C(=O)NCCC(=O)O)cc1 (configuration not stated) | > 60% | > 60% | 5.16 | > 80% | inhibition (Hepatocyte [2]): Dose-dependent effect
9 | CCCCC(Oc1ncc(-c2ccc(C(F)(F)F)cc2)cn1)c1ccc(C(=O)NCCC(=O)O)cc1 (configuration not stated) |  | > 60% |  | > 80% | 
10 | CCCCC(Oc1ncc(-c2ccc(Cl)cc2)cn1)c1ccc(C(=O)NCCC(=O)O)cc1 (configuration not stated) |  | > 60% |  | > 80% | 
11 | CCCCC(Oc1ncc(-c2ccccc2Cl)cn1)c1ccc(C(=O)NCCC(=O)O)cc1 (configuration not stated) |  | > 60% |  | > 80% | 
12 | Cc1cc(O[C@@H](CCC(F)(F)F)c2ccc(C(=O)NCCC(=O)O)cc2)cc(C)c1-c1ccc(C(C)(C)C)cc1 |  |  |  |  | Activity (Mus musculus [8]): inactive
13 | CCCCC(Oc1ncc(-c2cccc(Cl)c2)cn1)c1ccc(C(=O)NCCC(=O)O)cc1 (configuration not stated) |  | > 60% |  | > 80% | 
14 | CCCC[C@H](Oc1ncc(-c2ccc(C(C)(C)C)cc2)cn1)c1ccc(C(=O)NCCC(=O)O)cc1 |  |  |  |  | inhibition (Hepatocyte [7]): inactive; Activity (Hepatocyte [10]): Toxic
15 | CCCC[C@@H](Oc1ncc(-c2ccc(C(C)(C)C)cc2)cn1)c1ccc(C(=O)NCCC(=O)O)cc1 |  |  |  |  | inhibition (Hepatocyte [7]): inactive; Activity (Hepatocyte [10]): Toxic
16 | CCCCC(Oc1ncc(-c2ccc(CC)cc2)cn1)c1ccc(C(=O)NCCC(=O)O)cc1 (configuration not stated) | > 60% | > 60% | 4.75 | > 80% | 
